Source: PubChem
NALP1 inh: NALP1 inhibition; AID 2071; actives 0.61% (n = 280,000); S. cerevisiae NALP1/ASC/caspase-1 growth, X-gal OD620, 72 h; inhibition, % at 10 µM; in the data active = inhibition mostly above about 24%, no sharp cut-off; inactive = mostly below about 32%
VIM-2 inhibitor: inhibitors of Pseudomonas aeruginosa VIM-2 metallo-beta-lactamase. purified VIM-2, nitrocefin hydrolysis, epi-absorbance fluorescence. inhibition, % at 5.6 µM. actives 0.89% (n = 290,000). AID 1527;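 active = inhibition above the mean of all tested compounds plus 3 SD, cutoff set per screening run, cut at about 7.5% in these data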;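 note: red hydrolysis product quenches plate fluorescence so inhibitors raise well fluorescence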
NALP3 yeast inh: inhibitors of NALP3 inflammasome in yeast | Yeast reconstituted NLRP3/ASC/caspase-1, beta-gal luminescence, 24 h | inhibition, % at 10 µM | actives 0.39% (n = 330,000) | AID 2825;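 active = inhibition of 50% or more; inactive = inhibition below 50%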
IMP-1 inhibitor: inhibitors of Pseudomonas aeruginosa IMP-1 metallo-beta-lactamase; purified IMP-1, nitrocefin hydrolysis, epi-absorbance fluorescence; inhibition, % at 5.6 µM; actives 0.45% (n = 290,000); AID 1556;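 active = inhibition above the mean plus 3 SD of all compounds in the same screening run, cut at about 4.5% in these data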
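assay system = purified recombinant IMP-1 metallo-beta-lactamase enzyme | schedule = 15 min preincubation plus 25 min reaction at 25 °C | signal = Epi-absorbance fluorescence, 480 nm excitation, 530 nm emission | read-out basis = percent inhibition from optical density relative to buffer-blank wells | controls = IMP-1 with DMSO as 0%, enzyme-free DMSO as 100%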
Mot1-301 SUMO: blocks SUMOylation pathway, rescuing yeast Mot1-301 growth | S. cerevisiae Mot1-301 growth rescue, ATP luminescence, 38.5C; percent above DMSO median, 100 means doubled | growth rescue, % at 18.8 µM | actives 1% (n = 320,000);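 active = every valid replicate shows activation above 250% relative to neutral control wells; inactive = the rest, any valid replicate at or below 250%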
PolyA inh: blocks polyadenylation in yeast reporter cells; S. cerevisiae SKY197-pL101 polyadenylation reporter, beta-gal luminescence; efflux-impaired pdr1/pdr3 knockout yeast; score 100 = 6 SD above DMSO; activity score, % at 12 µM; actives 0.02% (n = 300,000); AID 1875;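 active = lowest replicate activity score at least 50, where 100 means six control SD above control mean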;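 note: yeast exposed to compound for 9 h at 30 °C; higher score means more reporter readthrough which indicates perturbed polyadenylation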
Hits are given with their value; . = inactive; / = no result shown. Sampled rows, rich in hits. Any-hit rate of the full collection: about 2.9%.

SMILES	NALP1 inh	VIM-2 inhibitor	NALP3 yeast inh	IMP-1 inhibitor	Mot1-301 SUMO	PolyA inh
COC(=O)c1[nH]c2ccc(F)cc2c1NS(=O)(=O)c1ccc(OC)cc1	.	.	.	.	347.7	.
Cc1cc(C)c(S(=O)(=O)N2CCN(C(=O)c3ccc(-n4cncn4)c([N+](=O)[O-])c3)CC2)c(C)c1	/	/	.	/	.	.
COc1ccc(C(=O)CCN2CCN(c3ccccc3F)CC2)cc1	.	.	.	.	616	.
CCCc1cc(=O)oc2cc(C)cc(OC(C)C(=O)NCc3ccccn3)c12 (stereo not drawn)	.	.	.	.	.	.
CCCOC(=O)c1ccc(NC(=O)/C=C/c2cccs2)cc1	61.0	.	.	.	.	.
C/C(=N\NC(=O)COc1ccc(C)cc1[N+](=O)[O-])c1cccs1	.	.	.	.	.	98
COc1ccccc1C(=O)NCCC(=O)Nc1ccncc1	/	/	.	/	.	.
CCOC(=O)NC(=O)/C(C#N)=C\Nc1ccc(Cl)cc1Cl	.	.	.	.	.	.
CSCC[C@H](NC(=O)C1CCN(S(=O)(=O)c2ccc(C)cc2)CC1)C(=O)NCc1ccco1	.	.	.	5.9	.	.
Cc1ccc(S(=O)(=O)N(C)Cc2ccccc2)cc1C(=O)N1CCCCC1	.	.	.	.	335.7	.
CC(C)CCN(C(=O)c1ccc(Br)cc1)c1c(N)n(Cc2ccccc2)c(=O)[nH]c1=O	/	/	.	/	.	/
CN1C(=CC=C2C=C(I)C(=O)C(I)=C2)C(C)(C)c2ccccc21	.	.	/	.	/	/
O=C(O)C1C2C=CC(C2)C1C(=O)NCc1ccc(Cl)c(Cl)c1 (stereo not drawn)	47	.	.	.	.	.
CC(C)(C)OC(=O)NCCCCCNC(=O)c1[nH]cnc1C(=O)Nc1ccon1	/	/	.	/	.	/
COCCCn1c(=O)c2ccccc2n(Cc2ccc(C)cc2)c1=O	.	.	.	.	.	.
CCN(CC)C(=O)CSc1nnc(-c2cc3ccccc3cc2O)n1CC	.	10.5	.	.	.	.
CNC[C@@H]1Oc2ccc(NS(=O)(=O)c3ccc(OC)cc3)cc2CC(=O)N([C@H](C)CO)C[C@@H]1C	/	/	.	/	.	/
O=C(Oc1cc(-c2ccccc2)no1)c1cccc(C(F)(F)F)c1	43	.	.	.	.	.
Cc1c(CC(=O)O)c(=O)oc2c(C)c(OCc3ccccc3)ccc12	.	.	.	.	.	.
CC1CCC2(CC1)NC(=O)N(NC(=O)c1cccc(N(C)C)c1)C2=O (stereo not drawn)	/	/	.	/	.	/
COc1ccc(S(=O)(=O)N(C)CC(=O)NCCCn2ccnc2)cc1Cl	.	.	.	.	.	.
Oc1c(Br)cc(Br)cc1CNc1cccc2cccnc12	.	.	.	16	.	.
CCn1c(SCC(=O)NC2CCCC2)nnc1C(C)NC(=O)c1ccccc1Br (stereo not drawn)	.	.	.	.	.	.
CCN1CCN(CC(=O)Nc2c(OC)cccc2OC)CC1	.	.	.	5.5	.	.
COc1ccc(F)cc1C(=O)C1CCCN(C(=O)Cc2c(C)noc2C)C1 (stereo not drawn)	.	8.3	.	.	.	.
SMILES	NALP1 inh	VIM-2 inhibitor	NALP3 yeast inh	IMP-1 inhibitor	Mot1-301 SUMO	PolyA inh
CCCCN(C)CCNC(=O)c1cc2c(-c3ccccc3F)nn(C)c2s1	.	11	.	.	.	.
O=C(N/N=C/C=C\c1cccc([N+](=O)[O-])c1)c1ccccn1	.	.	.	.	.	.
O=C(/C=C/c1cccc([N+](=O)[O-])c1)c1ccc([N+](=O)[O-])o1	/	/	/	/	.	.
CSc1ccc(CN2CCC(N3CC(C)OC(C)C3)CC2)cc1 (stereo not drawn)	.	.	.	.	285	.
CC(C)C1OC2c3cccc4cccc(c34)C2N1c1ccccc1 (stereo not drawn)	.	.	.	4.6	.	.
O=C(O)c1ccccc1CSc1nc2ccccc2o1	.	.	.	.	320	.
Cc1ccc(C)c(N2CCN(C(=O)c3ccc(CS(=O)Cc4cccc(Cl)c4)o3)CC2)c1 (stereo not drawn)	.	.	.	.	.	.
CC(C)C(C(=O)Nc1ccc(S(=O)(=O)N2CCOCC2)cc1)N1C(=O)c2ccccc2C1=O (stereo not drawn)	43.2	.	.	.	.	.
COc1ccc(CCN(C)C(=O)c2ccc(S(=O)(=O)Nc3ccccc3F)cc2)cc1OC	.	.	.	.	.	.
